Assay results as given in ChEMBL document CHEMBL1139658, “Synthesis and screening of bicyclic carbohydrate-based compounds: a novel type of antivirals” (Bioorg Med Chem Lett, 2006).
Values after ≈ are worked out from the molar mass of the structure shown.

What was measured:
Cytomegalovirus [1] = assay: Antiviral activity against Cytomegalovirus AD-169 in human embryonic lung cells; assay type: functional, organism-based; details: Human betaherpesvirus 5, AD-169, lung
Outline: (§1)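 HEL cell monolayers infected at 20 PFU per well, adsorbed 2 h at 37 °C. Medium with serial compound dilutions then added. Giemsa stain on day 7 and plaques counted under the microscope. IC50 is the concentration giving 50% inhibition of virus-induced plaque formation. Minimum cytotoxic concentration scored on day 7 as the lowest concentration causing visible change to the confluent cells.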

HEL = assay: Cytotoxicity against human embryonic lung cells; assay type: functional
Outline: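 Two HEL cell toxicity read-outs. Cell growth (CC50): growing HEL cells in 96-well plates were given serial compound concentrations for 3 days, then trypsinized and counted with a Coulter counter; CC50 is the concentration cutting cell growth by 50%. Morphology (MCC): on confluent monolayers during the antiviral assay, this is the lowest concentration with microscopically visible toxicity at day 7.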

Cytomegalovirus [2] = assay: Antiviral activity against Cytomegalovirus Davies in human embryonic lung cells; assay type: functional, organism-based; details: Human betaherpesvirus 5, Davies; outline: as §1

## CO[C@H]1[C@H]2O[C@H](c3ccccc3)OC[C@H]2O[C@@H](c2ccccc2)[C@@H]1OC
Cytomegalovirus [1]
  IC50: > 50 µg/mL
HEL
  MCC: > 400 µg/mL
Cytomegalovirus [2]
  IC50: > 50 µg/mL

## O[C@@H]1[C@@H](O)[C@H](c2ccccc2)O[C@@H]2CO[C@@H](c3ccc(Cl)cc3)O[C@@H]12
Cytomegalovirus [1]
  IC50: 14 µg/mL (≈ 38.6 µM)
HEL
  CC50: > 50 µg/mL
  MCC: ≥ 100 µg/mL
Cytomegalovirus [2]
  IC50: 10 µg/mL (≈ 27.6 µM)

## CO[C@@H]1[C@@H](OC)[C@H](c2ccccc2)O[C@@H]2CO[C@@H](c3cccc(Cl)c3)O[C@@H]12
Cytomegalovirus [1]
  IC50: 5 µg/mL (≈ 12.8 µM)
HEL
  MCC: ≥ 40 µg/mL
Cytomegalovirus [2]
  IC50: 3.2 µg/mL (≈ 8.19 µM)

## CO[C@@H]1[C@@H](OC)[C@H](c2ccccc2)O[C@@H]2CO[C@@H](c3ccc(Cl)cc3)O[C@@H]12
Cytomegalovirus [1]
  IC50: 5 µg/mL (≈ 12.8 µM)
HEL
  CC50: > 50 µg/mL
  MCC: ≥ 100 µg/mL
Cytomegalovirus [2]
  IC50: 4 µg/mL (≈ 10.2 µM)

## C#CCO[C@@H]1[C@@H](OCC#C)[C@H](Cc2ccccc2)O[C@@H]2CO[C@@H](c3ccccc3)O[C@@H]12
Cytomegalovirus [1]
  IC50: 0.5 µg/mL (≈ 1.19 µM)
HEL
  MCC: 40 µg/mL
Cytomegalovirus [2]
  IC50: 0.5 µg/mL (≈ 1.19 µM)

## CC(C)CO[C@@H]1[C@@H](OCC(C)C)[C@@H](c2ccccc2)O[C@@H]2CO[C@@H](c3ccccc3)O[C@@H]12
Cytomegalovirus [1]
  IC50: 2.6 µg/mL (≈ 5.9 µM)
HEL
  MCC: 40 µg/mL
Cytomegalovirus [2]
  IC50: 3.2 µg/mL (≈ 7.26 µM)

## C#CCO[C@@H]1[C@@H](OCC#C)[C@H](c2ccccc2)O[C@@H]2CO[C@@H](c3ccccc3)O[C@@H]12
Cytomegalovirus [1]
  IC50: 5 µg/mL (≈ 12.4 µM)
HEL
  MCC: 40 µg/mL
Cytomegalovirus [2]
  IC50: 3 µg/mL (≈ 7.42 µM)

## CO[C@@H]1[C@@H](OC)[C@H](c2ccccc2)O[C@@H]2CO[C@@H](c3ccc(C(F)(F)F)cc3)O[C@@H]12
Cytomegalovirus [1]
  IC50: 1.5 µg/mL (≈ 3.53 µM)
HEL
  CC50: > 50 µg/mL
  MCC: ≥ 16 µg/mL
Cytomegalovirus [2]
  IC50: 3.1 µg/mL (≈ 7.3 µM)

## CCO[C@@H]1[C@@H](OCC)[C@H](Cc2ccccc2)O[C@@H]2CO[C@@H](c3ccccc3)O[C@@H]12
Cytomegalovirus [1]
  IC50: 2.6 µg/mL (≈ 6.52 µM)
HEL
  CC50: > 50 µg/mL
  MCC: > 120 µg/mL
Cytomegalovirus [2]
  IC50: 3 µg/mL (≈ 7.53 µM)

## CO[C@@H]1[C@@H](OC)[C@H](c2ccccc2)O[C@@H]2CO[C@@H](c3ccc(-c4ccccc4)cc3)O[C@@H]12
Cytomegalovirus [1]
  IC50: 0.8 µg/mL (≈ 1.85 µM)
HEL
  CC50: > 50 µg/mL
  MCC: ≥ 16 µg/mL
Cytomegalovirus [2]
  IC50: 0.6 µg/mL (≈ 1.39 µM)

## CCCCCO[C@@H]1[C@@H](OCCCCC)[C@H](c2ccccc2)O[C@@H]2CO[C@@H](c3ccccc3)O[C@@H]12
Cytomegalovirus [1]
  IC50: > 3.2 µg/mL
HEL
  CC50: 182 µg/mL (≈ 388 µM)
  MCC: 16 µg/mL
Cytomegalovirus [2]
  IC50: 2.4 µg/mL (≈ 5.12 µM)

## CO[C@@H]1[C@@H](OC)[C@H](c2ccccc2)O[C@@H]2CO[C@@H](c3ccccc3)O[C@@H]12
Cytomegalovirus [1]
  IC50: 2 µg/mL (≈ 5.61 µM)
Cytomegalovirus [2]
  IC50: 2.4 µg/mL (≈ 6.73 µM)

## CO[C@@H]1[C@@H](OC)[C@H](c2ccccc2)O[C@@H]2CO[C@@H](c3ccc4ccccc4c3)O[C@@H]12
Cytomegalovirus [1]
  IC50: 0.47 µg/mL (≈ 1.16 µM)
HEL
  CC50: > 50 µg/mL
  MCC: ≥ 16 µg/mL
Cytomegalovirus [2]
  IC50: 0.8 µg/mL (≈ 1.97 µM)

## C=CC[C@@H]1O[C@@H]2CO[C@@H](c3ccccc3)O[C@H]2[C@H](OC)[C@H]1OC
Cytomegalovirus [1]
  IC50: > 50 µg/mL
Cytomegalovirus [2]
  IC50: > 50 µg/mL

## CO[C@H]1[C@@H]2O[C@H](c3ccccc3)OC[C@H]2O[C@@H](c2ccccc2)[C@H]1OC
Cytomegalovirus [1]
  IC50: > 50 µg/mL
HEL
  MCC: 400 µg/mL
Cytomegalovirus [2]
  IC50: > 50 µg/mL

## CO[C@@H]1[C@@H](OC)[C@H](c2ccccc2)O[C@@H]2CO[C@@H](C3CCCCC3)O[C@@H]12
Cytomegalovirus [1]
  IC50: 3.2 µg/mL (≈ 8.83 µM)
HEL
  CC50: 28 µg/mL (≈ 77.2 µM)
  MCC: 20 µg/mL
Cytomegalovirus [2]
  IC50: 3.5 µg/mL (≈ 9.66 µM)

## C=CCO[C@@H]1[C@@H](OCC=C)[C@H](Cc2ccccc2)O[C@@H]2CO[C@@H](c3ccccc3)O[C@@H]12
Cytomegalovirus [1]
  IC50: 1.2 µg/mL (≈ 2.84 µM)
HEL
  CC50: > 50 µg/mL
  MCC: 20 µg/mL
Cytomegalovirus [2]
  IC50: 1 µg/mL (≈ 2.37 µM)

## O[C@@H]1[C@@H](O)[C@H](c2ccccc2)O[C@@H]2CO[C@@H](c3ccc4ccccc4c3)O[C@@H]12
Cytomegalovirus [1]
  IC50: 1.3 µg/mL (≈ 3.44 µM)
HEL
  CC50: 21 µg/mL (≈ 55.5 µM)
  MCC: ≥ 400 µg/mL
Cytomegalovirus [2]
  IC50: 1.8 µg/mL (≈ 4.76 µM)

## CO[C@@H]1[C@@H](OC)[C@H](Cc2ccccc2)O[C@@H]2CO[C@@H](c3ccccc3)O[C@@H]12
Cytomegalovirus [1]
  IC50: 20 µg/mL (≈ 54 µM)
HEL
  CC50: > 50 µg/mL
  MCC: 20 µg/mL
Cytomegalovirus [2]
  IC50: 5 µg/mL (≈ 13.5 µM)

## O=[N+]([O-])c1ccc([C@@H]2OC[C@H]3O[C@@H](c4ccccc4)[C@H](O)[C@@H](O)[C@@H]3O2)cc1
Cytomegalovirus [1]
  IC50: 10 µg/mL (≈ 26.8 µM)
HEL
  CC50: > 50 µg/mL
  MCC: 50 µg/mL
Cytomegalovirus [2]
  IC50: 9.3 µg/mL (≈ 24.9 µM)

## O[C@@H]1[C@@H](O)[C@H](c2ccccc2)O[C@@H]2CO[C@@H](c3ccc(C(F)(F)F)cc3)O[C@@H]12
Cytomegalovirus [1]
  IC50: 1.6 µg/mL (≈ 4.04 µM)
HEL
  CC50: 35 µg/mL (≈ 88.3 µM)
  MCC: 400 µg/mL
Cytomegalovirus [2]
  IC50: 1.6 µg/mL (≈ 4.04 µM)
